For 49 compounds, viability results are on record in PubChem BioAssay AID822 (SRMLSC, 2007).

One may read the viability as a read-out of living cells in per cent, often relative to untreated cells.

The source made the active and inactive calls.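 How the source made its calls: active means half-maximal effective dose for blocking growth of human endothelial cells at most 100 µM; inactive means the rest.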

One assay is described as follows: growth suppression of umbilical vein endothelial cells – cell-based, HUVEC, ATP luminescence, dose response (AID 822).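 Further: cells exposed to compound for 72 h before the ATP read; 100% = median luminescence of untreated cell-only control wells on each plate.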 Particulars: HUVEC proliferation, viability ATP luminescence; at 10 µM (top of the series). The method, boiled down: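 Assay system: HUVEC primary endothelial cells, low passage (≤12) | Doses: 0.039–20 µM, 0.2% DMSO | Incubation: 72 h compound exposure at 37 °C | Detection: CellTiter-Glo ATP luminescence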
Consider `COc1cccc(C(=O)Oc2c(CN3CCOCC3)cc(Cl)c3cccnc23)c1`, for which the viability is 84% (inactive).

The assay is the same for the next values; noted with them: HUVEC proliferation, viability ATP luminescence; at 20 µM (top of the series).
Turning to `Cn1c(NC(=O)c2cccc(Cn3cc(Cl)cn3)c2)nc2ccccc21`, the viability is 83.1% (inactive).
As to `N#CCC(=O)Nc1ncn(Cc2ccccc2Cl)n1`, the viability was 95.8% (inactive).
Same read-out and setting: the figure for `COc1ccc(Cl)cc1C(=O)n1nc(C)cc1C` is 96.7% (inactive).
Still for that read-out and setting: to `Cc1ccc(NC(=O)C(C)N2C(=O)c3ccccc3C2=O)cc1` (centres undefined) belongs 90.9% (inactive); to `CC1=C(C)CS(=O)N(S(=O)(=O)c2ccc(Cl)cc2)C1` (centres undefined), 101% (inactive); to `CCC(=O)N1c2ccc(S(=O)(=O)CCC(=O)N3CCn4c3nc3ccccc34)cc2CC1C` (centres undefined), 84.1% (inactive).
On to `C=CCn1c(SCC(=O)NC(=O)NCc2ccco2)nc2sc(CC)cc2c1=O`, for which the viability is 86.9% (inactive).
Consider `NC(=O)Cc1c[nH]c2cccc(O)c12`, for which the viability is 103% (inactive).
On the same count and under the same terms, the figure for `Cc1ccc(-c2nnc(N3CCN(C(=O)CSc4ncn[nH]4)CC3)c3ccccc23)cc1` is 85.9% (inactive).
The same measure, in the same setting: to `CC1(C)CC(=O)c2cc(C(=O)NCc3ccco3)c(=O)n(-c3ccc(Cl)cc3)c2C1` belongs 97.2% (inactive).
The same measure, in the same setting: to `c1ccc(CSc2nnc(-c3c[nH]c4ccccc34)o2)cc1` belongs 85.9% (inactive); to `CCn1nc(C(=O)NC2=NCCS2)c2ccccc2c1=O`, 101% (inactive).
`Cc1nc2ccccc2n1CCc1nc2c3ccccc3nc(SCC(=O)NCc3ccco3)n2n1`: the viability is 86.4% (inactive).
Turning to `Clc1ccc(-c2nc(NCCN3CCOCC3)c3ccccc3n2)cc1`, the viability was 86% (inactive).
Still for that read-out and setting: the figure for `CSc1nncc(=O)[nH]1` is 96.7% (inactive); for `C/C(=N\O)C(=O)C(CN1CCCCC1)CN1CCCCC1` it is 81% (inactive).
Same read-out and setting: to `COc1cccc2c(C)nc(Nc3nc(CSc4nnc(C)s4)cc(=O)[nH]3)nc12` belongs 101% (inactive); to `CC1(C)CSC(=S)N1S(=O)(=O)c1ccccc1`, 99.8% (inactive); to `Nc1nc2ccccc2n1/N=C/c1ccc(-c2ccccc2)o1`, 90.9% (inactive).
Same read-out and setting: to `CC1=CC(C)(C)Nc2ccc(OC(=O)CN3C(=O)C4CCCCC4C3=O)cc21` (centres undefined) belongs 91% (inactive); to `Cc1nn(C)c(C)c1NC(=O)CSc1nc(C2CC2)nc2c1cnn2-c1ccccc1`, 101% (inactive).
`CC(C(=O)N1CCOCC1)N1C(=O)c2ccccc2C1=O` (centres undefined): the viability was 105% (inactive).
Still for that read-out and setting: the figure for `O=C(COc1nc2ccccc2nc1N1CCOCC1)N1CCc2ccccc21` is 86.1% (inactive).
Still for that read-out and setting: to `Cc1ccc(-n2c(SCC(=O)Nc3nccs3)nc3c(c2=O)SCC3)cc1` belongs 100% (inactive); to `CCCN(CCO)Cc1cccc(Br)c1`, 92.7% (inactive).
For the compound `CC1(C)Cc2ccccc2C(NNC(=O)c2ccccn2)=N1`, the viability is 93.7% (inactive).
On to `COc1ccc(N2C(=O)CC(Sc3nnc(-c4ccccc4)o3)C2=O)cc1` (centres undefined), for which the viability was 95% (inactive).
With `COc1ccc(CCC(=O)N2CCN(C3CCCCC3)CC2)cc1`, the viability is 99.8% (inactive).
Consider `COc1ccccc1N1CCN(C(=O)c2ccc(Br)s2)CC1`, for which the viability was 97.5% (inactive).
The same measure, in the same setting: to `Cn1c(=O)c2c(ncn2CC(=O)Nc2nc(-c3ccccc3Cl)cs2)n(C)c1=O` belongs 89.5% (inactive).
`CC1CCCN(c2oc(-c3cccc4ccccc34)nc2C#N)C1` (centres undefined): the viability is 92.1% (inactive).
On the same count and under the same terms, the figure for `OC1(Cc2ccn[nH]2)CCCCC1` is 93.6% (inactive); for `CC1CC(C)CN(S(=O)(=O)c2ccc(C(=O)NCCCn3ccnc3)cc2)C1` (centres undefined) it is 88.4% (inactive).
For the compound `Cn1c(SCC(=O)Nc2ccc(N3CCOCC3)cc2)nnc1-c1ccccc1`, the viability was 103% (inactive).
Turning to `O=C(CN1CCN(S(=O)(=O)c2ccc(F)cc2)CC1)Nc1ccc2c(c1)OCO2`, the viability is 116% (inactive).
As for `O=C(/C=C/NNC(=O)c1ccccc1)c1ccccc1`, the viability was 109% (inactive).
Same read-out and setting: to `COc1ccc(-c2noc(-c3ccc(Br)o3)n2)cc1OC` belongs 99.7% (inactive); to `COc1ccc(OC)c2sc(N3CCCCC3)nc12`, 88.4% (inactive).
For the compound `Cn1c(=O)cc(SCC(=O)NCC2COc3ccccc3O2)c2ccccc21` (centres undefined), the viability is 98.4% (inactive).
Consider `CC(C)(C)n1cnc2cc(NS(=O)(=O)c3ccccc3)ccc21`, for which the viability was 105% (inactive).
As for `COc1ccc2[nH]cc(C(=O)CN3CCN(C(=O)c4ccco4)CC3)c2c1`, the viability was 101% (inactive).
On to `CCOC(=O)N1CCN(C(=O)c2nn(-c3ccc(C)cc3)c(=O)c3c2c2ccccc2n3C)CC1`, for which the viability was 89.2% (inactive).
Same read-out and setting: the figure for `CCCC1(CCC)NC(=O)N(CC(=O)Nc2ccccc2OC)C1=O` is 113% (inactive); for `CCC(C)(C)n1nnnc1C(c1cc2cc(C)cc(C)c2[nH]c1=O)N1CCN(Cc2ccc3c(c2)OCO3)CC1` (centres undefined) it is 80.5% (inactive).
Same read-out and setting: to `CCOc1cc(N2CCOCC2)c(OCC)cc1NC(=O)COc1ncnc2ccc(Br)cc12` belongs 91.2% (inactive).
For `CCOc1ccc(-c2nn3c(-c4ccccc4)nnc3s2)cc1`, the viability was 83.3% (inactive).
Take `Cc1ccc(Cn2c(=S)[nH]c3ccc(N4CCOCC4)cc3c2=O)o1`: the viability was 90.9% (inactive).
The same measure, in the same setting: the figure for `Cc1cc(C)n(-c2nc(Nc3ccccc3C)nc(-n3nc(C)cc3C)n2)n1` is 118% (inactive).
